{"source": "paper PMC4101887", "about": "(Cancer investigation, 2011)", "key": {"[1]": {"test": "Plasma pharmacokinetics of gemcitabine", "format": "in vivo, human", "conditions": "for Tmax / AUC / Cmax: human, plasma, intravenous; for Cmax: Gemcitabine Cmax; for effect of multiple doses of lonafarnib on the pharmacokinetics of gemcitabine: Day 15 versus Day 1"}, "[2]": {"target": "farnesyl transferase (Homo sapiens, UniProt P49354+P49356)", "test": "Prelamin A accumulation in buccal mucosal cells", "format": "in vivo", "conditions": "buccal mucosal swabs, cycle 1 day 15 versus day 1; 10 of 17 samples"}, "[3]": {"test": "Multiple-dose plasma pharmacokinetics of lonafarnib", "format": "in vivo, human", "conditions": "for AUC / Cmax / Tmax / half-life: human, plasma, oral; for AUC: Lonafarnib AUC (τ), 12 hour dosing interval; for Cmax: Lonafarnib Cmax; for Tmax: Lonafarnib Tmax (median); for half-life: Lonafarnib T½", "summary_of_the_method": "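Patients with advanced cancer took oral drug twice daily with food continuously, plus 30 min IV gemcitabine on days 1, 8, 15 of 28-day cycles. The evening dose was withheld on […]. Plasma was sampled on day 15 of cycles 1 and 2, pre-dose and to 24 h. LC-MS/MS had LLOQ 5.00 ng/mL.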"}, "[4]": {"conditions": "lonafarnib 100 mg BID+gemcitabine 750 mg/m2, cycle 1 day 15, n=4"}, "[5]": {"conditions": "lonafarnib 100 mg BID+gemcitabine 750 mg/m2, cycle 2 day 15, n=3"}, "[6]": {"conditions": "lonafarnib 100 mg BID+gemcitabine 1000 mg/m2, cycle 1 day 15, n=3"}, "[7]": {"conditions": "lonafarnib 200 mg BID+gemcitabine 600 mg/m2, cycle 2 day 15, n=4"}}}
{"compound": "Nc1ccn([C@@H]2O[C@H](CO)[C@@H](O)C2(F)F)c(=O)n1", "note": "[Gemcitabine]", "values": [{"measurement": "Tmax", "setting": "[1]; 600 mg/m2, Gemcitabine Tmax (median), lonafarnib 200 mg BID+gemcitabine 600 mg/m2, cycle 1 Day 1 (gemcitabine alone), n=6", "value": 0.38, "unit": "h"}, {"measurement": "AUC", "setting": "[1]; 750 mg/m2, Gemcitabine AUC (τ), lonafarnib 100 mg BID+gemcitabine 750 mg/m2, cycle 1 Day 1 (gemcitabine alone), n=4", "value": 5380, "unit": "ng·h/mL"}, {"measurement": "Tmax", "setting": "[1]; 750 mg/m2, Gemcitabine Tmax (median), lonafarnib 100 mg BID+gemcitabine 750 mg/m2, cycle 1 Day 1 (gemcitabine alone), n=4", "value": 0.5, "unit": "h"}, {"measurement": "Tmax", "setting": "[1]; 750 mg/m2, Gemcitabine Tmax (median), lonafarnib 150 mg BID+gemcitabine 750 mg/m2, cycle 1 Day 1 (gemcitabine alone), n=2", "value": 0.25, "unit": "h"}, {"measurement": "Tmax", "setting": "[1]; 1000 mg/m2, Gemcitabine Tmax (median), lonafarnib 100 mg BID+gemcitabine 1000 mg/m2, cycle 1 Day 1 (gemcitabine alone), n=2", "value": 0.38, "unit": "h"}, {"measurement": "AUC", "setting": "[1]; Gemcitabine AUC (τ), lonafarnib 100 mg BID+gemcitabine 750 mg/m2, cycle 1 Day 15 (with lonafarnib), n=4", "value": 7890, "unit": "ng·h/mL"}, {"measurement": "AUC", "setting": "[1]; Gemcitabine AUC (τ), lonafarnib 100 mg BID+gemcitabine 1000 mg/m2, cycle 1 Day 15 (with lonafarnib), n=3", "value": 5060, "unit": "ng·h/mL"}, {"measurement": "AUC", "setting": "[1]; Gemcitabine AUC (τ), lonafarnib 200 mg BID+gemcitabine 600 mg/m2, cycle 1 Day 15 (with lonafarnib), n=7", "value": 4970, "unit": "ng·h/mL"}, {"measurement": "Cmax", "setting": "[1]; lonafarnib 100 mg BID+gemcitabine 750 mg/m2, cycle 1 Day 15 (with lonafarnib), n=4", "value": 15000, "unit": "ng/mL"}, {"measurement": "Cmax", "setting": "[1]; lonafarnib 100 mg BID+gemcitabine 1000 mg/m2, cycle 1 Day 15 (with lonafarnib), n=3", "value": 9800, "unit": "ng/mL"}, {"measurement": "Cmax", "setting": "[1]; lonafarnib 200 mg BID+gemcitabine 600 mg/m2, cycle 1 Day 15 (with lonafarnib), n=7", "value": 11200, "unit": "ng/mL"}, {"measurement": "Tmax", "setting": "[1]; Gemcitabine Tmax (median), lonafarnib 100 mg BID+gemcitabine 750 mg/m2, cycle 1 Day 15 (with lonafarnib), n=4", "value": 0.5, "unit": "h"}, {"measurement": "Tmax", "setting": "[1]; Gemcitabine Tmax (median), lonafarnib 100 mg BID+gemcitabine 1000 mg/m2, cycle 1 Day 15 (with lonafarnib), n=3", "value": 0.25, "unit": "h"}, {"measurement": "Tmax", "setting": "[1]; Gemcitabine Tmax (median), lonafarnib 200 mg BID+gemcitabine 600 mg/m2, cycle 1 Day 15 (with lonafarnib), n=7", "value": 0.25, "unit": "h"}]}
{"compound": "NC(=O)N1CCC(CC(=O)N2CCC([C@H]3c4ncc(Br)cc4CCc4cc(Cl)cc(Br)c43)CC2)CC1", "note": "[Lonafarnib]", "values": [{"measurement": "samples showing prelamin A accumulation after treatment", "setting": "[2]", "value": 59, "unit": "%"}, {"measurement": "AUC", "setting": "[3]; [4]", "value": 6000, "unit": "ng·h/mL"}, {"measurement": "AUC", "setting": "[3]; [5]", "value": 6030, "unit": "ng·h/mL"}, {"measurement": "AUC", "setting": "[3]; [6]", "value": 8200, "unit": "ng·h/mL"}, {"measurement": "AUC", "setting": "[3]; [7]", "value": 14500, "unit": "ng·h/mL"}, {"measurement": "Cmax", "setting": "[3]; [4]", "value": 717, "unit": "ng/mL"}, {"measurement": "Cmax", "setting": "[3]; [5]", "value": 757, "unit": "ng/mL"}, {"measurement": "Cmax", "setting": "[3]; [6]", "value": 1010, "unit": "ng/mL"}, {"measurement": "Cmax", "setting": "[3]; [7]", "value": 1880, "unit": "ng/mL"}, {"measurement": "Tmax", "setting": "[3]; [4]", "value": 5, "unit": "h"}, {"measurement": "Tmax", "setting": "[3]; [5]", "value": 4, "unit": "h"}, {"measurement": "Tmax", "setting": "[3]; [6]", "value": 4, "unit": "h"}, {"measurement": "Tmax", "setting": "[3]; [7]", "value": 5, "unit": "h"}, {"measurement": "half-life", "setting": "[3]; [4]", "value": 5.21, "unit": "h"}, {"measurement": "half-life", "setting": "[3]; [5]", "value": 3.5, "unit": "h"}, {"measurement": "half-life", "setting": "[3]; [6]", "value": 3.8, "unit": "h"}, {"measurement": "half-life", "setting": "[3]; [7]", "value": 4.78, "unit": "h"}, {"measurement": "90% confidence interval for the AUC(τ) point estimate, Cycle 2 Day 15 to Cycle 1 Day 15", "setting": "[3]; log-transformed data", "value": "76.2–145%"}, {"measurement": "AUC(τ) point estimate, Cycle 2 Day 15 compared to Cycle 1 Day 15", "setting": "[3]; log-transformed data", "value": 105, "unit": "%"}, {"measurement": "mean total body clearance (CL/F), range over dose levels", "setting": "[3]; twice daily multiple doses with weekly gemcitabine", "value": "163 to 594", "unit": "mL/min"}, {"measurement": "effect of multiple doses of lonafarnib on the pharmacokinetics of gemcitabine", "setting": "[1]", "value": "no apparent effect"}, {"measurement": "effect of multiple doses of lonafarnib on the pharmacokinetics of gemcitabine", "setting": "[1]; listed as lonafarnib", "value": "no important effect"}]}
